How the values were obtained:
Conditions in all cases: tested as the 18F-labelled form
[1] = molecular target: Sodium-dependent serotonin transporter (Rattus norvegicus) (UniProt P31652); assay: Specific binding of [18F]AFA in rat striatum after GBR-12935 treatment; n=3; format: functional, tissue-based
Method in brief: (§1)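 Rats, three per group, were pretreated iv with blocker at 2 mg/kg in saline, or with saline as control, 10–15 min before tail-vein F-18 radioligand (about 20 µCi). Killed at 60 min and regional %ID/g determined. Specific binding = (region activity − cerebellum activity)/cerebellum activity; mean ± SD.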

[2] = molecular target: Sodium-dependent serotonin transporter (Rattus norvegicus) (UniProt P31652); assay: Specific binding of [18F]AFA in rat thalamus after GBR-12935 treatment; n=3; format: functional, tissue-based; method in brief: as §1
[3] = molecular target: Sodium-dependent serotonin transporter (Rattus norvegicus) (UniProt P31652); assay: Specific binding of [18F]-AFA in rat striatum after citalopram treatment; n=3; format: functional, tissue-based; method in brief: as §1
[4] = molecular target: Sodium-dependent serotonin transporter (Rattus norvegicus) (UniProt P31652); assay: Specific binding of [18F]-AFA in rat striatum after nisoxetine treatment; n=3; format: functional, tissue-based; method in brief: as §1
[5] = molecular target: Sodium-dependent serotonin transporter (Rattus norvegicus) (UniProt P31652); assay: Specific binding of [18F]AFA in rat thalamus after citalopram treatment; n=3; format: functional, tissue-based; method in brief: as §1
[6] = molecular target: Sodium-dependent serotonin transporter (Rattus norvegicus) (UniProt P31652); assay: Specific binding of [18F]AFA in rat thalamus after nisoxetine treatment; n=3; format: functional, tissue-based; method in brief: as §1
[7] = molecular target: Sodium-dependent serotonin transporter (Rattus norvegicus) (UniProt P31652); assay: Specific binding of [18F]AFA in rat hippocampus after GBR-12935 treatment; n=3; format: functional, tissue-based; method in brief: as §1
[8] = molecular target: Sodium-dependent serotonin transporter (Rattus norvegicus) (UniProt P31652); assay: Specific binding of [18F]AFA in rat hypothalamus after GBR-12935 treatment; n=3; format: functional, tissue-based; method in brief: as §1
[9] = molecular target: Sodium-dependent serotonin transporter (Rattus norvegicus) (UniProt P31652); assay: Specific binding of [18F]AFA in rat hippocampus after citalopram treatment; n=3; format: functional, tissue-based; method in brief: as §1
[10] = molecular target: Sodium-dependent serotonin transporter (Rattus norvegicus) (UniProt P31652); assay: Specific binding of [18F]AFA in rat hippocampus after nisoxetine treatment; n=3; format: functional, tissue-based; method in brief: as §1
[11] = molecular target: Sodium-dependent serotonin transporter (Rattus norvegicus) (UniProt P31652); assay: Specific binding of [18F]AFA in rat frontal cortex after GBR-12935 treatment; n=3; format: functional, tissue-based; method in brief: as §1
[12] = molecular target: Sodium-dependent serotonin transporter (Rattus norvegicus) (UniProt P31652); assay: Specific binding of [18F]AFA in rat hypothalamus after citalopram treatment; n=3; format: functional, tissue-based; method in brief: as §1
[13] = molecular target: Sodium-dependent serotonin transporter (Rattus norvegicus) (UniProt P31652); assay: Specific binding of [18F]AFA in rat hypothalamus after nisoxetine treatment; n=3; format: functional, tissue-based; method in brief: as §1
[14] = molecular target: Sodium-dependent serotonin transporter (Rattus norvegicus) (UniProt P31652); assay: Specific binding of [18F]AFA in rat frontal cortex after citalopram treatment; n=3; format: functional, tissue-based; method in brief: as §1
[15] = molecular target: Sodium-dependent serotonin transporter (Rattus norvegicus) (UniProt P31652); assay: Specific binding of [18F]AFA in rat frontal cortex after nisoxetine treatment; n=3; format: functional, tissue-based; method in brief: as §1
[16] = molecular target: Sodium-dependent serotonin transporter (Rattus norvegicus) (UniProt P31652); assay: Specific binding in rat hypothalamus at 10 min postinjection in vivo; format: functional, organism-based
Method in brief: (§2)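 Male Sprague-Dawley rats, n=3 per time point, received about 20 µCi of F-18 radioligand in saline iv by tail vein and were killed at 10–120 min. %ID/g was measured with decay and tail-residual correction. Hypothalamic specific binding = (%ID/g hypothalamus − %ID/g cerebellum)/%ID/g cerebellum; mean ± SD.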

[17] = molecular target: Sodium-dependent serotonin transporter (Rattus norvegicus) (UniProt P31652); assay: Specific binding in rat hypothalamus at 30 min postinjection in vivo; format: functional, organism-based; method in brief: as §2
[18] = molecular target: Sodium-dependent serotonin transporter (Rattus norvegicus) (UniProt P31652); assay: Specific binding in rat hypothalamus at 60 min postinjection in vivo; format: functional, organism-based; method in brief: as §2
[19] = molecular target: Sodium-dependent serotonin transporter (Rattus norvegicus) (UniProt P31652); assay: Specific binding in rat hypothalamus at 90 min postinjection in vivo; format: functional, organism-based; method in brief: as §2
[20] = molecular target: Sodium-dependent serotonin transporter (Rattus norvegicus) (UniProt P31652); assay: Specific binding in rat hypothalamus at 120 min postinjection in vivo; format: functional, organism-based; method in brief: as §2
[21] = species on record: Rattus norvegicus; assay: Regional uptake of [18F]AFA in blood of rat pretreated with compound 7e; n=3; format: functional, organism-based
[22] = species on record: Rattus norvegicus; assay: Regional uptake of [18F]-AFA in striatum of rat pretreated with compound 7e; n=3; format: functional, organism-based
[23] = species on record: Rattus norvegicus; assay: Regional uptake of [18F]AFA in cerebellum of rat pretreated with compound 7e; n=3; format: functional, organism-based
[24] = species on record: Rattus norvegicus; assay: Regional uptake of [18F]-AFA in blood of rat pretreated with compound GBR-12935; n=3; format: functional, organism-based
Method in brief: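 Male Sprague-Dawley rats, three per group, received blocker (2 mg/kg iv in saline) or saline only (controls) 10–15 min before about 20 µCi of tail-vein F-18 radioligand. Killed 60 min after tracer. Blood and brain regions weighed and gamma-counted. %ID/g was decay- and tail-corrected; mean ± SD.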

Sequence of Sodium-dependent serotonin transporter (Rattus norvegicus) (P31652 whole entry): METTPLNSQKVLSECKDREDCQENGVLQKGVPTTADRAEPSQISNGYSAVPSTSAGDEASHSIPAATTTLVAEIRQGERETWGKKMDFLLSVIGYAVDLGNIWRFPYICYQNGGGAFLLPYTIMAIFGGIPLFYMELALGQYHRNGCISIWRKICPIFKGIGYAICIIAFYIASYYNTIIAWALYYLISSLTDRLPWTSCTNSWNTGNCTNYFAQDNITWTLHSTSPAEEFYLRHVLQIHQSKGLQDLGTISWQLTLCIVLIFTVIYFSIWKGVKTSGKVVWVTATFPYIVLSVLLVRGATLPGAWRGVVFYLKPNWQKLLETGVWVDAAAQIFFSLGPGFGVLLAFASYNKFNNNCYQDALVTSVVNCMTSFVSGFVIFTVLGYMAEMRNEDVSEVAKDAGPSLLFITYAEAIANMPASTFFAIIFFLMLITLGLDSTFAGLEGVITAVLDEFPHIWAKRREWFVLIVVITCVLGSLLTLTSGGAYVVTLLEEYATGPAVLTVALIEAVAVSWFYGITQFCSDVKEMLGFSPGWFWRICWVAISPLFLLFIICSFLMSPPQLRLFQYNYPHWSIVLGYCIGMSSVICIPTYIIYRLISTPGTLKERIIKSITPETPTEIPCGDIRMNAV

`CN(C)Cc1ccccc1Sc1ccc(CCF)cc1N` showed a Specific binding [1] of 2.62 %ID/g, a Specific binding [2] of 3.38 %ID/g and a Specific binding [3] of 0.5 %ID/g. It also gave a Specific binding [4] of 2.1 %ID/g, a Specific binding [5] of 0.89 %ID/g and a Specific binding [6] of 3.56 %ID/g. The Specific binding [7] was 2.18 %ID/g, the Specific binding [8] was 3.85 %ID/g and the Specific binding [9] was 0.54 %ID/g. It also gave a Specific binding [10] of 1.63 %ID/g, a Specific binding [11] of 1.98 %ID/g and a Specific binding [12] of 1 %ID/g. It also gave a Specific binding [13] of 4 %ID/g, a Specific binding [14] of 0.31 %ID/g and a Specific binding [15] of 1.82 %ID/g. It also gave a Specific binding [16] of 0.96 %ID/g, a Specific binding [17] of 2.22 %ID/g and a Specific binding [18] of 3.35 %ID/g. The Specific binding (dimensionless ratio) [19] was 4.36, the Specific binding (dimensionless ratio) [20] was 4.5 and the Uptake [21] was 0.06 %ID/g. The Uptake [22] was 0.11 %ID/g, the Uptake [23] was 0.07 %ID/g and the Uptake [24] was 0.06 %ID/g.

— ChEMBL document CHEMBL1145212, “Fluorinated diaryl sulfides as serotonin transporter ligands: synthesis, structure-activity relationship study, and in vivo evaluation of fluorine-18-labeled compounds as PET imaging agents” (J Med Chem, 2005)
